Where “and” joins values, the source holds several entries; their conditions need not be identical. Equal entries are not always repeated.
What was measured:
claudin-1 (CLDN1) = assay: siRNA knockdown of claudin-1 expression, peptide and antibody staining; type: cell-based, human; settings: control and CLDN1 siRNA, confocal
Outline: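 SW620 cells seeded at 0.2×10^6 cells/mL, transfected with DharmaFECT1 plus 25 nM CLDN1 SMARTpool or control siRNA for 72 h, then passaged onto coverslips. Knockdown checked by western blot. Staining: 5 µM Cy5.5-labeled peptide or control peptide 30 min at 4°C, then 4% PFA fixation; or methanol fixation, anti-CLDN1 5 µg/mL 1 h RT, AF488 secondary. Two-way ANOVA on average intensity (10 cells/slide, 2 slides/condition).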

SW620 cells [1] = assay: Cell binding assay, confocal microscopy; type: cell-based, human
Outline: (§1)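 Cells grown in DMEM + 10% FBS + 1% penicillin/streptomycin at 37°C, 5% CO2, then seeded at ~0.5×10^6 cells/mL on coverslips. Next day, 10 µM Cy5.5-labeled test peptide or Cy5.5-labeled control peptide added for 1 h at 4°C. Fixed in 4% PFA 10 min RT, DAPI counterstain, confocal imaging. Intensities from 10 random cells in 3 independent images; one-way ANOVA.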

HCT116 cells = assay: Cell binding assay, confocal microscopy; type: cell-based, human
SW480 cells = assay: Cell binding assay, confocal microscopy; type: cell-based, human
Outline: as §1

[2] = system: human proximal colon FFPE specimens; assay: Immunofluorescence of proximal human colon specimens with claudin-1 peptide; settings: human proximal colon FFPE sections, 5 µM peptide 10 min at RT
Outline: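 FFPE sections (5 µm) deparaffinized. Antigen retrieval: boiling 10 mM sodium citrate, 0.05% Tween, pH 6.0, then sub-boiling 15 min. Protein serum block 15 min RT. 5 µM Cy5.5-labeled peptide 10 min RT, then anti-claudin-1 (1:200) overnight and AF488 secondary (1:500) 1 h RT, DAPI mount. Equal exposure; mean intensity from three 20×20 µm² boxes within epithelium per image, avoiding saturation.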

SW620 cells [3] = assay: Apparent association time constant by flow cytometry; type: binding, human; settings: from k = 0.83 min^−1

| Substance | binding / signal in SW620 cells transfected with siCL or siCLDN1 (claudin-1 (CLDN1)) | binding to cell surface on confocal microscopy (SW620 cells [1]) | binding to cell surface on confocal microscopy (HCT116 cells) | binding to cell surface on confocal microscopy (SW480 cells) | mean (±std) fluorescence intensity, SSA ([2]; n = 11 SSA) | mean (±std) fluorescence intensity, normal ([2]; n = 28 normal) | time constant / time scale for binding corresponding to k (SW620 cells [3]) |
| --- | --- | --- | --- | --- | --- | --- | --- |
| SPTSSRR [SPT*-Cy5.5] | minimal binding | minimal binding | minimal binding | minimal binding | – | – | – |
| RTSPSSR [RTS*-Cy5.5] | – | – | – | – | 20.1±13.3 | 9.1±6.0 | < 1.2 min and ~ 1.2 min |
